Tests used:
Canis familiaris = experiment: Volume of distribution in dog at 5 mL/kg, po; assay type: ADME, organism-based, Canis lupus familiaris; conditions: in vivo
Summary of the method: (§1)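 Oral suspensions were given to overnight-fasted animals in the morning, at 10 mL/kg in rats, 5 mL/kg in dogs and 1 mL/kg in monkeys. Intravenous dosing was 1 mL/kg in all species. Plasma was sampled at intervals and analyzed by LC-MS after protein precipitation with 1.5 volumes acetonitrile and centrifugation.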

[1] = Metabolic stability in po dosed rat urine assessed as drug recovery after 96 hrs; assay type: ADME, organism-based; conditions: read-out: Stability
Summary of the method: (§2)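 Radiolabeled compound was given orally to bile-cannulated rats. Radioactivity was recovered from bile, urine and feces over 96 h and expressed as percent of dosed radioactivity.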

[2] = Metabolic stability in po dosed rat bile assessed as drug recovery after 96 hrs; assay type: ADME, organism-based; conditions: read-out: Stability; summary of the method: as §2
[3] = Metabolic stability in po dosed rat assessed as drug recovery after 96 hrs; assay type: ADME, organism-based; conditions: in vivo; summary of the method: as §2
[4] = Selectivity for rabbit cathepsin K over human cathepsin S
Summary of the method: (§3)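 Counterscreens used human Cat B and Cat S. Selectivity is expressed against humanized rabbit Cat K.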

[5] = Half life in dog at 5 mL/kg, po; assay type: ADME, organism-based, Canis lupus familiaris; conditions: in vivo; summary of the method: as §1
[6] = Oral bioavailability in rhesus monkey at 1 mL/kg; assay type: ADME, organism-based, Macaca mulatta; conditions: in vivo; summary of the method: as §1
[7] = Oral bioavailability in dog at 5 mL/kg; assay type: ADME, organism-based, Canis lupus familiaris; conditions: in vivo; summary of the method: as §1
Rhesus monkey [8] = experiment: Inhibition of bone resorption in ovariectomized monkey model of osteoporosis assessed as reduction of urinary-N-telopeptide fragment level at 1 mg/kg administered once daily; set-up: scale not given: the % may be the effect or the level left
[9] = Selectivity for rabbit cathepsin K over human cathepsin V
[10] = Selectivity for rabbit cathepsin K over human cathepsin H
[11] = AUC in ovariectomized monkey model of osteoporosis at 1 mg/kg, po qd for 1 week; assay type: ADME, organism-based, Macaca mulatta; set-up: dose 1 mg/kg, route oral; conditions: female, rhesus monkey, in vivo
Summary of the method: (§4)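 Adult ovariectomized rhesus monkeys dosed orally once daily at 1 mpk for 1 week, dosing volume 1 mL/kg, fasted overnight before morning dosing. Plasma drug levels were taken on the final day of dosing and analyzed by LC-MS after protein precipitation with 1.5 volumes acetonitrile and centrifugation.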

[12] = Cmax in ovariectomized monkey model of osteoporosis at 1 mg/kg, po qd for 1 week; assay type: ADME, organism-based, Macaca mulatta; set-up: dose 1 mg/kg, route oral; conditions: female, rhesus monkey, in vivo; summary of the method: as §4
[13] = Drug level in ovariectomized monkey model of osteoporosis at 1 mg/kg, po qd for 1 week measured after 24 hrs of last dose; assay type: ADME, organism-based, Macaca mulatta; set-up: dose 1 mg/kg, route oral; conditions: female, rhesus monkey, in vivo, read-out: Drug uptake; summary of the method: as §4
Homo sapiens = species: Homo sapiens; experiment: Inhibition of humanized rabbit cathepsin K Tyr61Asp and Val157Leu mutant in presence of 0.2 uM citrate buffer at 0.12 uM
Summary of the method: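 Reversibility test: a 1:1 mixture of humanized rabbit Cat K and inhibitor (0.12 µM) was preincubated 15 min, then diluted 500-fold into substrate-containing buffer (0.2 µM citrate). Recovery of enzyme activity was followed over time against a control incubation, giving a recovery half-time.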

[14] = Tmax in ovariectomized monkey model of osteoporosis at 1 mg/kg, po qd for 1 week; assay type: ADME, organism-based, Macaca mulatta; set-up: dose 1 mg/kg, route oral; conditions: female, rhesus monkey, in vivo; summary of the method: as §4
[15] = Bone resorption shift, ratio of IC50 for inhibition of bone resorption in rabbit bone to IC50 for rabbit cathepsin K; assay type: functional, Oryctolagus cuniculus
Summary of the method: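 Bone resorption shift is the rabbit bone resorption IC50 divided by the rabbit Cat K IC50.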

Rattus norvegicus [16] = experiment: Metabolic stability in po dosed rat assessed as (1R,2R)-5,5-dichloro-N-(1-cyanocyclopropyl)-2-(4-(4-(methylsulfonyl)phenyl)-1H-pyrazol-3-yl)cyclohexanecarboxamide level after 96 hrs; assay type: ADME, organism-based; conditions: in vivo
[17] = Inhibition of bone resorption in rabbit bone; assay type: functional, tissue-based, Oryctolagus cuniculus, Bone element
[18] = Metabolic stability in po dosed rat feces assessed as drug recovery after 96 hrs; assay type: ADME, organism-based; conditions: faeces, read-out: Stability; summary of the method: as §2
[19] = Inhibition of humanized rabbit cathepsin K Tyr61Asp and Val157Leu mutant; set-up: species or system Homo sapiens
[20] = Inhibition of bone resorption in rhesus monkey bone; assay type: functional, tissue-based, Macaca mulatta, Bone element
[21] = Clearance in rat at 10 mL/kg, po; assay type: ADME, organism-based; conditions: in vivo; summary of the method: as §1
Rhesus monkey [22] = experiment: Inhibition of bone resorption in ovariectomized monkey model of osteoporosis assessed as reduction of urinary-N-telopeptide fragment level at 1 mg/kg, po qd for 1 week; assay type: functional, Macaca mulatta, Urine; set-up: scale not given: the % may be the effect or the level left
Summary of the method: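 Adult ovariectomized rhesus monkeys given drug or vehicle orally once daily at 1 mpk for 1 week. Bone resorption was followed by urinary N-telopeptide (NTx) normalized to creatinine (nM/mM), and the value is the mean reduction versus vehicle-treated animals.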

[23] = Selectivity for rabbit cathepsin K over human cathepsin Z
[24] = Clearance in rhesus monkey at 1 mL/kg, po; assay type: ADME, organism-based, Macaca mulatta; conditions: in vivo; summary of the method: as §1
Rhesus monkey [25] = experiment: Volume of distribution in rhesus monkey at 1 mL/kg, po; assay type: ADME, organism-based, Macaca mulatta; conditions: in vivo; summary of the method: as §1
[26] = Selectivity for rabbit cathepsin K over human cathepsin C
Cathepsin K = biological target: T1, Cathepsin K (Oryctolagus cuniculus, UniProt P43236); experiment: Inhibition of rabbit cathepsin K
T1 sequence (P43236 whole entry): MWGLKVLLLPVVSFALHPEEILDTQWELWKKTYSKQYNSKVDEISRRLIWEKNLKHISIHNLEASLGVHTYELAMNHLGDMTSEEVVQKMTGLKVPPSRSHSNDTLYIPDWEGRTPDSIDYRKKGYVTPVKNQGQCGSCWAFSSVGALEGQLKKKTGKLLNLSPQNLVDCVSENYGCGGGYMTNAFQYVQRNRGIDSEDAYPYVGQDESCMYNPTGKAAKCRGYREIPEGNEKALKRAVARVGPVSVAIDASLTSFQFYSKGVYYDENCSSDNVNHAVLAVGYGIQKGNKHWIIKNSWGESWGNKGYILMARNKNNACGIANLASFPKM

[27] = Selectivity for rabbit cathepsin K over human cathepsin B; summary of the method: as §3
[28] = Half life in rat at 10 mL/kg, po; assay type: ADME, organism-based; conditions: in vivo; summary of the method: as §1
[29] = Oral bioavailability in rat at 10 mL/kg; assay type: ADME, organism-based; conditions: in vivo; summary of the method: as §1
Rattus norvegicus [30] = experiment: Volume of distribution in rat at 10 mL/kg, po; assay type: ADME, organism-based; conditions: in vivo; summary of the method: as §1
[31] = Clearance in dog at 5 mL/kg, po; assay type: ADME, organism-based, Canis lupus familiaris; conditions: in vivo; summary of the method: as §1
[32] = Half life in rhesus monkey at 1 mL/kg, po; assay type: ADME, organism-based, Macaca mulatta; conditions: in vivo; summary of the method: as §1
[33] = Selectivity for rabbit cathepsin K over human cathepsin F
[34] = Protein binding in human plasma by ultracentrifugation; assay type: ADME, cell-free; conditions: read-out: PPB (converted)
[35] = Protein binding in rat plasma by ultracentrifugation; assay type: ADME, cell-free; conditions: read-out: PPB (converted)
[36] = Protein binding in rabbit plasma by ultracentrifugation; assay type: ADME, cell-free, Oryctolagus cuniculus; conditions: read-out: PPB (converted)

SMILES	Vdss (Canis familiaris)	Selectivity ratio [4]	half-life [5]	bioavailability [7]	Selectivity ratio [9]	Selectivity ratio [10]	Ratio IC50 [15]	IC50 [17]	IC50 [19]	CL/F [21]	Selectivity ratio [23]	Selectivity ratio [26]	IC50 (Cathepsin K)	Selectivity ratio [27]	half-life [28]	bioavailability [29]	Vdss (Rattus norvegicus [30])	CL/F [31]	Selectivity ratio [33]	further results
CS(=O)(=O)c1ccc(-c2cn(CC(F)(F)F)nc2[C@@H]2CCC(Cl)(Cl)C[C@H]2C(=O)NC2(C#N)CC2)cc1	2.1 L/kg	4300	34 h	60%	1100	> 140000	8	50 nM	0.62 nM	7.8 mL/min/kg	1700	6000	6.1 nM	> 16000	4.4 h	105%	2.8 L/kg	1.4 mL/min/kg	110	dose excreted at 96 h [1]: 18%; dose excreted at 96 h [2]: 16%; dose excreted at 96 h [3]: 92%; bioavailability [6]: 104%; Activity (Rhesus monkey [8]): 76%; AUC at 168 h [11]: 4.2 µM·h; Cmax [12]: 400 nM; concentration at 24 h [13]: 80 nM; inhibition (Homo sapiens): > 99%; Tmax [14]: 4 h; Activity (Rattus norvegicus [16]): 0.1%; dose excreted at 96 h [18]: 58%; IC50 [20]: 2 nM; Activity (Rhesus monkey [22]): 72%; CL/F [24]: 5 mL/min/kg; Vdss (Rhesus monkey [25]): 3.4 L/kg; half-life [32]: 13 h
CSc1ccc(-c2ccccc2[C@@H]2CCC(F)(F)C[C@H]2C(=O)NCC#N)cc1		940					53	16 nM	0.28 nM					> 36000						fraction unbound [34]: 0.15; fraction unbound [35]: 0.15; fraction unbound [36]: 0.15
CS(=O)(=O)c1ccc(-c2cn(CC(F)(F)F)nc2[C@@H]2CCC(F)(F)C[C@H]2C(=O)NC2(C#N)CC2)cc1	1.2 L/kg	7100	7.8 h	31%	1100	> 140000	6	51 nM	0.69 nM	14 mL/min/kg	1700	6000	9.3 nM	> 14000	4.4 h	25%	3.2 L/kg	1.8 mL/min/kg	110	
CSc1ccc(-c2cn(C)nc2[C@@H]2CCC(F)(F)C[C@H]2C(=O)NCC#N)cc1 (racemic)		490					100	41 nM	0.37 nM				0.41 nM	9500						
CS(=O)(=O)c1ccc(-c2c[nH]nc2[C@@H]2CCC(F)(F)C[C@H]2C(=O)NC2(C#N)CC2)cc1		2300					7	120 nM	1.8 nM				18.6 nM	2900						
Cn1cc(-c2ccc(S(C)(=O)=O)cc2)c([C@@H]2CCC(F)(F)C[C@H]2C(=O)NC2(C#N)CC2)n1		1200					8	35 nM	0.81 nM				4.5 nM	4400						
